# Experimental data taken from ChEMBL document CHEMBL1125592, “Calcium channel blocking and positive inotropic activities of ethyl 5-cyano-1,4-dihydro-6-methyl-2-[(phenylsulfonyl)methyl]-4-aryl-3- pyridine-carboxylate and analogues. Synthesis and structure-activity relationships” (J Med Chem, 1991).
# The source made the active and inactive calls. No cut-off for these calls is given here.
# Columns and labels:
# Rattus norvegicus [1] = species: Rattus norvegicus; assay: Cardiovascular activity in isolated rat heart, concentration producing 25% increase in CF (cardiac flow).; type: functional
# Outline: (§1)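 Isolated Langendorff-perfused rat heart. Coronary flow (CF), LV +dP/dtmax and heart rate recorded during exposure to test agent. Value is the concentration giving a 25% rise in CF or in LV +dP/dtmax, mean ± SE. At least two hearts per compound.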
# Rattus norvegicus [2] = species: Rattus norvegicus; assay: Compound was tested for the cardiovascular activity in isolated rat heart. Value represents the concentration producing 25% increase in LV + dP/dtmax; NA indicates not active; type: functional; outline: as §1
# [3] = target: Voltage-gated L-type calcium channel (Rattus norvegicus, UniProt P22002+Q02485+P27732); assay: Affinity to bind dihydropyridine receptor (DHP receptor) by inhibiting the radioligand [3H]nitrendipine; type: protein assay
# Outline: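 [3H]nitrendipine displacement, rat brain cortical membranes. Each compound first screened at 1000 nM; if inhibition exceeded 40%, a four- to seven-point curve with unlabeled compound was run. IC50 generally mean of two experiments, each in triplicate. ">1000 nM" means under 40% inhibition of control binding at 1000 nM.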
# Rattus norvegicus [4] = species: Rattus norvegicus; assay: Compound was tested for the cardiovascular activity in isolated rat heart. Value represents the concentration producing 25% increase in CF (cardiac flow); NA indicates not active; type: functional; outline: as §1
# Oryctolagus cuniculus [5] = species: Oryctolagus cuniculus; assay: Vasorelaxant effect at a concentration of 10e-7 M on rabbit aortic rings previously contracted with 1.0 uM Norepinephrine.; type: functional
# Outline: (§2)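 Rabbit aortic rings precontracted with 50 mM KCl or 1.0 μM norepinephrine, then exposed to increasing concentrations of test agent. Relaxation recorded at each concentration.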
# Oryctolagus cuniculus [6] = species: Oryctolagus cuniculus; assay: Vasorelaxant effect at a concentration of 10e-4 M on rabbit aortic rings previously contracted with 1.0 uM Norepinephrine.; type: functional; outline: as §2
# Oryctolagus cuniculus [7] = species: Oryctolagus cuniculus; assay: Vasorelaxant effect at a concentration of 10e-6 M on rabbit aortic rings previously contracted with 50 mM KCl.; type: functional; outline: as §2
# Oryctolagus cuniculus [8] = species: Oryctolagus cuniculus; assay: Vasorelaxant effect at a concentration of 10e-6 M on rabbit aortic rings previously contracted with 1.0 uM Norepinephrine.; type: functional; outline: as §2
# Oryctolagus cuniculus [9] = species: Oryctolagus cuniculus; assay: Vasorelaxant effect at a concentration of 10e-5 M on rabbit aortic rings previously contracted with 1.0 uM Norepinephrine.; type: functional; outline: as §2
# Oryctolagus cuniculus [10] = species: Oryctolagus cuniculus; assay: Vasorelaxant effect at a concentration of 10e-4 M on rabbit aortic rings previously contracted with 50 mM KCl.; type: functional; outline: as §2
# Oryctolagus cuniculus [11] = species: Oryctolagus cuniculus; assay: Vasorelaxant effect at a concentration of 10e-9 M on rabbit aortic rings previously contracted with 1.0 uM Norepinephrine.; type: functional; outline: as §2
# Oryctolagus cuniculus [12] = species: Oryctolagus cuniculus; assay: Vasorelaxant effect at a concentration of 10e-8 M on rabbit aortic rings previously contracted with 1.0 uM Norepinephrine.; type: functional; outline: as §2
# Oryctolagus cuniculus [13] = species: Oryctolagus cuniculus; assay: Vasorelaxant effect at a concentration of 10e-8 M on rabbit aortic rings previously contracted with 50 mM KCl.; type: functional; outline: as §2
# Oryctolagus cuniculus [14] = species: Oryctolagus cuniculus; assay: Vasorelaxant effect at a concentration of 10e-7 M on rabbit aortic rings previously contracted with 50 mM KCl.; type: functional; outline: as §2
# Oryctolagus cuniculus [15] = species: Oryctolagus cuniculus; assay: Vasorelaxant effect at a concentration of 10e-9 M on rabbit aortic rings previously contracted with 50 mM KCl.; type: functional; outline: as §2
# Oryctolagus cuniculus [16] = species: Oryctolagus cuniculus; assay: Vasorelaxant effect at a concentration of 10e-5 M on rabbit aortic rings previously contracted with 50 mM KCl.; type: functional; outline: as §2
# Rattus norvegicus [17] = species: Rattus norvegicus; assay: Cardiovascular activity in isolated rat heart, concentration producing 25% increase in LV + dP/dtmax.; type: functional; outline: as §1
# Rattus norvegicus [18] = species: Rattus norvegicus; assay: Compound was tested for its effect on coronary vasodilator in isolated rat hearts.; type: functional
# Outline: (§3)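 Coronary vasodilation and ventricular contractility measured in isolated Langendorff-perfused rat hearts. EC25 (concentration raising the parameter by 25%) given as mean ± SEM of four to six hearts.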
# Rattus norvegicus [19] = species: Rattus norvegicus; assay: Compound was tested for its effect on ventricular cantractility in isolated rat hearts.; type: functional, Cardiac ventricle; outline: as §3
# Oryctolagus cuniculus [20] = species: Oryctolagus cuniculus; assay: Vasorelaxant effect at a concentration of 10e-10 M on rabbit aortic rings previously contracted with 1.0 uM Norepinephrine.; type: functional, Aorta
# Outline: (§4)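 They were then exposed to increasing concentrations of the test agent, and relaxation of the precontraction was recorded as calcium channel blocking activity.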
# Oryctolagus cuniculus [21] = species: Oryctolagus cuniculus; assay: Vasorelaxant effect at a concentration of 10e-10 M on rabbit aortic rings previously contracted with 50 mM KCl.; type: functional, Aorta; outline: as §4
compound,measurement,setting,value
CCO/C(O)=C1\C(CS(=O)(=O)c2ccc(Cl)cc2)=NC(C)=C(C#N)C1c1ccccc1C(F)(F)F (centres undefined),EC25,Rattus norvegicus [1],0.55 µM
same,EC25,Rattus norvegicus [2],inactive
same,IC50,[3],91 nM
CCOC(=O)C1=C(C[S+]([O-])c2ccccc2)NC(C)=C(C#N)C1c1cccc([N+](=O)[O-])c1 (stereo in doubt; 32a),EC25,Rattus norvegicus [4],inactive
NITROPRUSSIDE,Vasorelaxant effect,Oryctolagus cuniculus [5]; Aorta,7
same,Vasorelaxant effect,Oryctolagus cuniculus [6]; Aorta,55.8
same,Vasorelaxant effect,Oryctolagus cuniculus [7]; Aorta,22
same,Vasorelaxant effect,Oryctolagus cuniculus [8]; Aorta,22.8
same,Vasorelaxant effect,Oryctolagus cuniculus [9]; Aorta,39.8
same,Vasorelaxant effect,Oryctolagus cuniculus [10]; Aorta,52.1
same,Vasorelaxant effect,Oryctolagus cuniculus [11]; Aorta,-0.003
same,Vasorelaxant effect,Oryctolagus cuniculus [12]; Aorta,0.7
same,Vasorelaxant effect,Oryctolagus cuniculus [13]; Aorta,-4.8
same,Vasorelaxant effect,Oryctolagus cuniculus [14]; Aorta,5.6
same,Vasorelaxant effect,Oryctolagus cuniculus [15]; Aorta,-5.9
same,Vasorelaxant effect,Oryctolagus cuniculus [16]; Aorta,40.4
CCO/C(O)=C1\C(CS(=O)(=O)c2ccc(N)cc2)=NC(C)=C(C#N)C1c1ccccc1C(F)(F)F (centres undefined),EC25,Rattus norvegicus [17],0.84 µM
same,Vasorelaxant effect,Oryctolagus cuniculus [5],2
same,Vasorelaxant effect,Oryctolagus cuniculus [6],5
same,Vasorelaxant effect,Oryctolagus cuniculus [7],5
same,EC25,Rattus norvegicus [1],0.94 µM
same,Vasorelaxant effect,Oryctolagus cuniculus [8],2
same,Vasorelaxant effect,Oryctolagus cuniculus [9],2
same,Vasorelaxant effect,Oryctolagus cuniculus [10],69
same,IC50,[3],1000 nM
same,Vasorelaxant effect,Oryctolagus cuniculus [14],2
same,Vasorelaxant effect,Oryctolagus cuniculus [16],38
CCOC(=O)C1=C(CS(=O)(=O)c2ccncc2)NC(C)=C(C#N)C1c1ccccc1C(F)(F)F (stereo in doubt; 54A),EC25,Rattus norvegicus [18],0.128 µM
same,EC25,Rattus norvegicus [19],0.701 µM
same,IC50,[3],152 nM
CCOC(=O)C1=C(C[S+]([O-])c2ccccc2)NC(C)=C(C#N)C1c1ccccc1C(F)(F)F (stereo in doubt; 29a),EC25,Rattus norvegicus [4],inactive
CC1=C(C#N)C(c2ccccc2C(F)(F)F)/C(=C(\O)OC(C)C)C(C[S+]([O-])c2ccccc2)=N1 (centres undefined),EC25,Rattus norvegicus [1],0.24 µM
same,EC25,Rattus norvegicus [2],inactive
same,IC50,[3],500 nM
CCO/C(O)=C1\C(CS(=O)(=O)c2ccccc2)=NC(C)=C(C#N)C1c1ccccc1C(F)(F)F (centres undefined),EC25,Rattus norvegicus [17],0.11 µM
same,Vasorelaxant effect,Oryctolagus cuniculus [5],5
same,Vasorelaxant effect,Oryctolagus cuniculus [6],23
same,Vasorelaxant effect,Oryctolagus cuniculus [7],24
same,EC25,Rattus norvegicus [1],0.07 µM
same,Vasorelaxant effect,Oryctolagus cuniculus [8],7
same,Vasorelaxant effect,Oryctolagus cuniculus [9],13
same,Vasorelaxant effect,Oryctolagus cuniculus [10],80
same,IC50,[3],120 nM
same,Vasorelaxant effect,Oryctolagus cuniculus [14],4
same,Vasorelaxant effect,Oryctolagus cuniculus [16],67
COC(=O)C1=C(C)NC(C)=C(C(=O)OC)C1c1ccccc1[N+](=O)[O-] [NIFEDIPINE],Vasorelaxant effect,Oryctolagus cuniculus [20],-1
same,Vasorelaxant effect,Oryctolagus cuniculus [5],1
same,Vasorelaxant effect,Oryctolagus cuniculus [7],89.4
same,Vasorelaxant effect,Oryctolagus cuniculus [8],3.5
same,Vasorelaxant effect,Oryctolagus cuniculus [9],6.1
same,Vasorelaxant effect,Oryctolagus cuniculus [11],-1.2
same,Vasorelaxant effect,Oryctolagus cuniculus [12],-1.1
same,Vasorelaxant effect,Oryctolagus cuniculus [13],24.7
same,Vasorelaxant effect,Oryctolagus cuniculus [21],-3.1
same,Vasorelaxant effect,Oryctolagus cuniculus [14],65.8
same,Vasorelaxant effect,Oryctolagus cuniculus [15],-1.7
same,Vasorelaxant effect,Oryctolagus cuniculus [16],92.6
CCOC(=O)C1=C(CS(=O)(=O)c2ccncc2)NC(C)=C(C#N)C1c1ccccc1C(F)(F)F (stereo in doubt; 54B),EC25,Rattus norvegicus [18],1.622 µM
same,EC25,Rattus norvegicus [19],0.888 µM
CCO/C(O)=C1\C(C[S+]([O-])c2ccc(OC)cc2)=NC(C)=C(C#N)C1c1ccccc1C(F)(F)F (centres undefined),EC25,Rattus norvegicus [1],0.3 µM
same,EC25,Rattus norvegicus [2],inactive
same,IC50,[3],1200 nM
CCO/C(O)=C1\C(CS(=O)(=O)c2ccccc2)=NC(C)=C(C#N)C1c1cccc([N+](=O)[O-])c1 (centres undefined),EC25,Rattus norvegicus [17],0.52 µM
same,EC25,Rattus norvegicus [1],0.51 µM
same,IC50,[3],300 nM
CO/C(O)=C1\C(C[S+]([O-])c2ccccc2)=NC(C)=C(C#N)C1c1ccccc1C(F)(F)F (centres undefined),EC25,Rattus norvegicus [17],0.26 µM
same,EC25,Rattus norvegicus [1],1.48 µM
same,IC50,[3],> 1000 nM
CCO/C(O)=C1\C(CS(=O)(=O)c2ccccc2)=NC(C)=C(C#N)C1c1ccccc1 (centres undefined),EC25,Rattus norvegicus [17],0.96 µM
same,Vasorelaxant effect,Oryctolagus cuniculus [5],0
same,Vasorelaxant effect,Oryctolagus cuniculus [6],6
same,Vasorelaxant effect,Oryctolagus cuniculus [7],1
same,Vasorelaxant effect,Oryctolagus cuniculus [8],1
same,Vasorelaxant effect,Oryctolagus cuniculus [9],0
same,Vasorelaxant effect,Oryctolagus cuniculus [10],54
same,IC50,[3],480 nM
same,Vasorelaxant effect,Oryctolagus cuniculus [14],4
same,EC25,Rattus norvegicus [4],inactive
same,Vasorelaxant effect,Oryctolagus cuniculus [16],26
